Measurements as given in ChEMBL document CHEMBL5143748, “Quinolines and Oxazino-quinoline Derivatives as Small Molecule GLI1 Inhibitors Identified by Virtual Screening” (ACS Med Chem Lett, 2022).
pIC50: −log10 of the molar value. Active and inactive are the calls of the source. The rule behind the calls is not given here.

Experiments:
Daoy = assay: Antiproliferative activity against human DaOY cells assessed as reduction in cell viability incubated for 72 hrs by trypan blue or crystal violet staining based assay; assay type: functional
Method in brief: (§1)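 IC50 in micromolar, fitted from triplicate experiments in human melanoma A375 and medulloblastoma DAOY cells.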

A-375 = assay: Antiproliferative activity against human A375 cells assessed as reduction in cell viability incubated for 72 hrs by trypan blue or crystal violet staining based assay; assay type: functional; conditions: A-375, 72 h; method in brief: as §1
NIH3T3 = assay: Inhibition of hedgehog signalling in SAG-induced mouse NIH3T3 cells assessed as decrease in GLI1 protein expression level at 1 uM for 48 hrs by Western blot analysis; assay type: cell-based
Method in brief: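 Murine NIH3T3 cells, endogenous Hh pathway activated with the SMO agonist SAG (100 nM), co-treated with compound (1 μM), DMSO vehicle or GANT61 (5 μM) for 48 h. Endogenous GLI1 detected by Western blot with HSP90 as loading control. Reduction graded qualitatively, e.g. "+" weak, "NA" not affected.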

Compound	pIC50 (Daoy)	pIC50 (A-375)	inhibition (NIH3T3)
c1cnc2c3c(ccc2c1)CN(CC1CCCCC1)CO3	6.00	6.42	Active
CCCCC(=O)NC(c1cc(Cl)cc(Cl)c1)c1ccc2cccnc2c1O (stereo not given)	6.85	7.05	Active
Fc1cnc2c3c(ccc2c1)CN(CCc1ccccc1)CO3	5.85	5.96	Active
CCCC(=O)NC(c1ccc(Cl)cc1Cl)c1ccc2cccnc2c1O (stereo not given)	6.72	6.96	Active
C1=C(CCN2COc3c(ccc4cccnc34)C2)CCCC1	6.64	6.92	Active
CCCC(=O)NC(c1ccc(Cl)cc1)c1cc(Cl)c2cccnc2c1O (stereo not given)	7.00	6.92	
CCCC(=O)NC(c1ccc(C)cc1)c1cc(Cl)c2cccnc2c1O (stereo not given)	7.00	6.92	Active
Oc1c(C(NCCc2ccccc2)c2ccc(Cl)cc2Cl)ccc2cccnc12 (stereo not given)	6.82	6.72	Active
O=C(NC(c1ccc(Cl)cc1Cl)c1ccc2cccnc2c1O)C1CCCCC1 (stereo not given)	6.62	6.00	Active
c1cnc2c3c(ccc2c1)CN(C1CCCCCCC1)CO3	6.54	6.55	Active
Clc1cnc2c3c(ccc2c1)CN(CCCN1CCOCC1)CO3	5.92	6.82	Active
CCCCC(=O)NC(c1ccc(Cl)c(Cl)c1)c1ccc2cccnc2c1O (stereo not given)	7.00	6.49	Active
Oc1c(CNCCc2ccccc2)ccc2cccnc12	6.48	6.41	Active
CCCC(=O)NC(c1ccc(N(CC)CC)cc1)c1cc(Cl)c2cccnc2c1O (stereo not given)	7.00	6.89	Active
CCCC(=O)NC(c1ccccc1)c1cc(Cl)c2cccnc2c1O (stereo not given)	6.96	6.89	
O=C(NCc1ccc2c(OCc3ccccc3)ccnc2c1O)C1CCCCC1	6.59	6.26	Active
CCCCC(=O)NC(c1ccc(Cl)cc1)c1ccc2cccnc2c1O (stereo not given)	6.48	6.15	Active

Compound	pIC50 (Daoy)	pIC50 (A-375)	inhibition (NIH3T3)
c1ccc2c(c1)CCCC2N1COc2c(ccc3cccnc23)C1 (stereo not given)	6.22	6.52	Active
CCCCC(=O)NC(c1ccc(Cl)cc1Cl)c1ccc2cccnc2c1O (stereo not given)	6.82	5.95	Active
CCCC(=O)NC(c1ccccc1Cl)c1cc(Cl)c2cccnc2c1O (stereo not given)	7.00	7.00	Active
COc1ccc(C(NC(C)=O)c2cc(Cl)c3cccnc3c2O)cc1OC (stereo not given)	6.68	6.96	Active
CCCCN1COc2c(ccc3cc(Cl)cnc23)C1	6.42	6.31	Active
c1ccc(CCN2COc3c(ccc4cccnc34)C2)cc1	6.72	6.89	Active
COc1ccc(C(NC(=O)C(C)C)c2cc(Cl)c3cccnc3c2O)cc1OC (stereo not given)	7.00	6.89	Active
c1cnc2c3c(ccc2c1)CN(C1CCCCCC1)CO3	5.92	6.06	Active
O=C(NC(c1ccc(Cl)cc1Cl)c1ccc2cccnc2c1O)C1CCCC1 (stereo not given)	6.82	6.49	Active
O=C(NCc1ccc2cccnc2c1O)C1CCCCC1	6.14	6.04	Active
c1cnc2c3c(ccc2c1)CN(C1CCCCC1)CO3	6.30	6.52	Active
CCCCOc1ccnc2c(O)c(CNC(=O)C3CCCCC3)ccc12	6.29	6.27	Active
CCCC(=O)NC(c1ccc(C(C)C)cc1)c1cc(Cl)c2cccnc2c1O (stereo not given)	7.05	6.92	Active
CCCC(=O)NC(c1ccc(OC)c(OC)c1)c1ccc2cccnc2c1O (stereo not given)	6.96	6.89	Active
COc1ccc(CN2COc3c(ccc4cccnc34)C2)cc1	6.06	6.24	Active
CC1CCC(N2COc3c(ccc4cccnc34)C2)CC1 (stereo not given)	6.26	6.38	Active
Fc1cnc2c3c(ccc2c1)CN(C1CCCCC1)CO3	6.52	6.30	Active
